ChEMBL document CHEMBL4513216, “Probing the Open Global Health Chemical Diversity Library for Multistage-Active Starting Points for Next-Generation Antimalarials” (ACS Infect Dis, 2020)

Assay: Toxicity liver stage against HepG2, at 10uM
Format: cell-based
Set-up: test concentration 10 uM, cell line HepG2-A16-CD81EGFP
Settings: human, HepG2-A16-CD81EGFP cells; read-out: INHIBITION
Outline: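 Uninfected HepG2-A16-CD81EGFP cells, 3 × 10^3 per well, 1536-well, plated on prespotted compound at 10 μM final, parasite-free screening media added to match infected plates; puromycin 10 μM positive, DMSO 0.5% negative; run in parallel with 48 h PbLuc assay at 37 °C, 5% CO2; viability by CellTiter-Glo luminescence, normalized to controls.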

Compound	cytotoxicity at 10 µM [%]
Cc1cc(N2CCC(O)CC2)nc(C)n1	-74.7
CN1C[C@@H](F)[C@@H](OCc2nc3ccccc3n2C)C1	0.876
CN(CCC(O)c1ccccc1)Cc1ccccc1C#N (stereo unspecified)	6.87
COc1ccc(CN2CC(O)CN(C(=O)C3CCC3)CC2=O)cc1 (stereo unspecified)	-12.8
CC(C)Cc1cc(C(=O)O)nc2[nH]c(=O)[nH]c(=O)c12	-0.508
COCCNC(=O)Cc1cnc(-n2cccc2)s1	-3.35
CCS(=O)(=O)N1CC(c2nc(-c3ccncc3)no2)C1	-5.86
COCC(=O)NCC(Cc1cccc(F)c1)n1cccc1 (stereo unspecified)	2.55
O=C(CN1C(=O)CCC1=O)NCCc1nc(C2CC2)cc(C(F)(F)F)n1	-2.02
O=c1ccc2c([nH]1)CCN(S(=O)(=O)c1ccc3c(c1)CCCC3)C2	-4.63
Cc1cc(C(O)CCNC(=O)COc2ccccc2C)c(C)o1 (stereo unspecified)	2.86
O=C(C1CCOCC1)N1C[C@H]2CNC[C@H]2C1	-8.58
CCCS(=O)(=O)N1CCC2(CC1)COCCN(C(C)=O)C2	15.9
COCCN1CCCC12CCCN(c1nncs1)C2 (stereo unspecified)	9.79
O=S(=O)(C1CC1)N1CCn2c(Cn3cccn3)cnc2C1	12.4
CCCS(=O)(=O)N1CCC2(CCCN(c3ncc(F)cn3)C2)C1 (stereo unspecified)	13.4
Fc1cccc(N2CCOC3(CCCN(c4cnccn4)C3)C2)c1 (stereo unspecified)	5.89
CC(C)CNC(=O)N1C[C@H]2CC[C@@]3(N=C(c4ccccc4)NC3=O)[C@H]2C1	-5.82
Cn1cc(CN2CCC3(CC2)CCN(Cc2ccccn2)CC3)cn1	9.84
Cc1ccc(-c2csc(N)c2C#N)c(C)c1	10.5
O=C(NCCN1CCC(c2cccs2)CC1)c1ccccc1C(F)(F)F	-20.2
CN(C)C(=O)CO[C@@H]1CC[C@H]2[C@H]1OCCN2C(=O)C1CCOCC1	-7.56
COc1ccc(CCC(=O)N(C)Cc2c(C)nn(C)c2C)cc1	-0.734

Compound	cytotoxicity at 10 µM [%]
CC1(c2ncc(CN3CCSCC3)cn2)CCCCO1 (stereo unspecified)	2.12
CN(C)C(=O)C1(c2cnccn2)CCCN1C(=O)Cc1ccsc1 (stereo unspecified)	-1.84
CC(C)Nc1cccc(CC2CCN(S(C)(=O)=O)CC2)n1	-22.3
CNc1cc(C2CN(Cc3csc(C)n3)CCO2)nc(C)n1 (stereo unspecified)	-1.6
Cc1nccc(C2CCCCN2Cc2ccc(F)cc2)n1 (stereo unspecified)	-6.06
CC(C)NC(=O)C1(Cc2ccccc2-c2cccs2)CCNC1 (stereo unspecified)	-42
COc1cccc(CN2CC[C@H](NC(C)=O)[C@@H](O)CC2)c1F	-8.63
O=C(c1ccncc1)N1CCCC1c1nc(O)cc(-c2ccccn2)n1 (stereo unspecified)	-9.08
COc1ncc(CN2CCOC(C)(C(=O)N3CCOCC3)C2)cn1 (stereo unspecified)	-9.49
CNc1cccc(C2CCCN(C(=O)c3coc(C)n3)C2)n1 (stereo unspecified)	-11.7
Cc1ccn(CCC(=O)N2CCCC(Cc3cccnc3)C2)n1 (stereo unspecified)	-4.47
C[C@]1(O)CN(CC(=O)N2CCCC2)CC[C@@H]1Oc1cccc(F)c1	-19.1
CNC(=O)C1(CCCc2cccnc2)CCCCN1 (stereo unspecified)	2.34
Cc1ccc(-n2cnc(Cl)c2CO)cc1	-0.303
CN(CCOCC1CC1)C(=O)Nc1ccc([S+](C)[O-])c(F)c1 (stereo unspecified)	-1.7
O=C(NCCNCc1cccc2c1OCCCO2)C1CCCC1	8.08
Cc1ccc(N2CCCC(N(C)Cc3nc(C)c(C)o3)C2)nn1 (stereo unspecified)	3.15
COCCN(Cc1cccc(C#N)c1)Cc1nc(C)no1	1.18
CC(C)(C)c1noc(CNc2ccccc2N2CCC(O)CC2)n1	0.965
O=C(O)[C@H]1CCCN1CCOc1cccc(Cl)c1	17
O=C(Nc1ccc(Cn2cccn2)cc1)N1CCC2(CC1)OCCO2	6.09
CNC(=O)CN(C(=O)c1ccc(SC)o1)c1cccc(F)c1	10.3
Cc1cc(NC(=O)C(c2cccc(F)c2)N2CCOCC2)ccn1 (stereo unspecified)	0.278

Compound	cytotoxicity at 10 µM [%]
CSCC(CCO)NC(=O)Nc1cc(C)ccc1C (stereo unspecified)	-17
O=C(c1cnccn1)N1CCC2(CC1)CC(Oc1ccccc1)CO2 (stereo unspecified)	2.74
CC(C)CNC(=O)c1ccc2nnc(C3CCN(S(C)(=O)=O)C3)n2c1 (stereo unspecified)	5.09
Nc1nccc(-c2c[nH]nc2C2CCCCC2)n1	36.5
CCC(C)N(Cc1cnc(NCC(=O)O)nc1)Cc1ccsc1 (stereo unspecified)	0.866
Cc1nc2c(c(N3CCCOCC3)n1)CCN(c1nccs1)CC2	3.08
CCOc1ccccc1C(C(=O)O)N(C)CC1CCOCC1 (stereo unspecified)	-4.36
Cc1cccc(C)c1OC1CN(Cc2cnc(N3CCCC3)nc2)C1	1.35
CNc1ncc(CN(C)Cc2cc(O)c3cc(F)ccc3n2)cn1	1.95
Cc1cc(-n2cccn2)ccc1CN1CCC(O)(CN2CCCCC2)C1 (stereo unspecified)	6.2
CC[C@H]1COCCN1C(=O)c1cnc(C(C)C)nc1C	8.51
CN(CC1Cc2ccccc2CN1C)C(=O)CSc1nccn1C (stereo unspecified)	-10.8
CSCC(=O)N1CCCC(CO)(CC2CC2)C1 (stereo unspecified)	4.38
CC(C(=O)N(C)C)N1CCc2onc(-c3cccc(F)c3)c2C1 (stereo unspecified)	-6.93
CCOc1cc2c(cc1CN1CCC3(CCCNC3=O)C1)CCC2 (stereo unspecified)	14.9
Cc1nnc(N2CCN(C)C3(CCC(=O)N(CCO)CC3)C2)s1 (stereo unspecified)	-9.2
OCC1COCCN(Cc2cc(C3CCCCC3)no2)C1 (stereo unspecified)	6.44
CSCCc1n[nH]c2c1CN(S(=O)(=O)c1c(C)nn(C)c1C)CC2	7.66
CCOC(=O)C1(Cc2cccc(OC)c2)CCCN(Cc2ncc[nH]2)C1 (stereo unspecified)	3.86
Cc1ccccc1CSc1nc(N)cc(N2CCCC(C(N)=O)C2)n1 (stereo unspecified)	-2.32
c1ccc(OCc2noc(CN3CCN(C4CCCC4)CC3)n2)cc1	-6.66
CC(C)Cc1nc(CCn2cncn2)n(-c2ccc3c(c2)OCCO3)n1	12.5
COCCN1CCC2(CC1)CC(c1ccccc1)C(=O)N2C (stereo unspecified)	7.91

Compound	cytotoxicity at 10 µM [%]
CCc1n[nH]c(C(=O)N2CCC3(CCCN(CCOC)C3=O)C2)c1C (stereo unspecified)	6.38
COCC1(CNc2cc(C(C)C)nc(N)n2)CC1	29.4
COc1ccc(CN2CCCn3cncc3C2)cc1Cn1cncn1	5.63
CC(C)Oc1cccc(CN2CCC(C(C)N3CCOCC3)CC2)c1 (stereo unspecified)	-5.84
CCc1ccc(CN(C)c2cc(COC)nc3ccnn23)cc1	3.52
CC(C)c1cc(CN2CCC(N)CC2)on1	-10.7
CC(NCc1ccccc1Cl)c1ccc2[nH]c(=O)[nH]c2c1 (stereo unspecified)	-9.7
Cc1nc2cc(=O)[nH]n2c(C)c1CC(=O)NCc1ccc(C#N)cc1	-3.34
O=C(CSc1ccccc1F)NS(=O)(=O)c1ccc2c(c1)OCCO2	-4.36
CC(=O)Nc1nc(C(=O)N2CCCC2c2noc(C(C)C)n2)cs1 (stereo unspecified)	-20.1
CCn1ccnc1CN1CCCC1c1noc(C2CC2)n1 (stereo unspecified)	-17.4
Cc1nc(C2CCCN(C(=O)c3cc(Cl)c[nH]3)C2)sc1C (stereo unspecified)	-21.5
Cc1nc(C)n(C2CCCN(C(=O)c3c[nH]c(C(C)C)n3)C2)n1 (stereo unspecified)	-19.9
c1cnn(CC2CCCN2Cc2ccc(-n3cccn3)cc2)c1 (stereo unspecified)	-4.8
CC(C)c1nc(CN2CCCC2CN2CCCC2)cs1 (stereo unspecified)	6.72
Cc1ccc(CNC(=O)Nc2nnc(C)s2)cn1	-0.243
Cc1ccc(CC(=O)N2CCc3nnc(N(C)C)cc3C2)cn1	-8.16
Cc1nccn1C1CCCN(C(=O)c2cc3ccccc3[nH]2)C1 (stereo unspecified)	-12.2
CC(C)c1nnc2n1CCN(C(=O)c1cccc(C(F)(F)F)c1)C2	4.09
CC(C)c1nc(C2CCCN(Cc3nnc(C4CC4)o3)C2)no1 (stereo unspecified)	5.65
COCCc1noc(CN2CCCC(Cn3nc(C)nc3C)C2)n1 (stereo unspecified)	-6.41
O=C(CN1CCOC(Cn2cccn2)C1)Nc1nncs1 (stereo unspecified)	4.79
CN(C)[C@@H]1CN(Cc2ccc(O)cc2)C[C@H]1c1cn(C)c2ccccc12	2.39

Compound	cytotoxicity at 10 µM [%]
CCC(C)[C@H](N)c1nnc(SCC(=O)Nc2ccc(Br)cc2)o1 (stereo partly specified)	-3.48
COc1ncc(CN2C[C@@H]3CC[C@@](O)(c4ccc(C)cn4)[C@@H]3C2)cn1	-10.3
CCn1cncc1CN(Cc1ccc(OC)cc1OC)CC1CCCO1 (stereo unspecified)	-18
Cn1cc(CN2CCO[C@@H]3CN(C4CCCC4)C[C@@H]3C2)cn1	-4.8
CNC(=O)CN1CC[C@H]2CN(C(=O)c3cc[nH]n3)C[C@H]2C1	0.53
CCN1CCC2(CC1)CC(NC(=O)c1csnn1)c1ccccc1O2 (stereo unspecified)	-116
COc1ccccc1OCCc1cc(C2CCNC2)n[nH]1 (stereo unspecified)	-17.1
Cc1cncc(C(=O)N2CCC3(CCCN(c4nncs4)C3)C2)c1 (stereo unspecified)	-99.4
c1csc(CN2CCO[C@H]3[C@H](OCC4CCCC4)CC[C@@H]32)n1	6.09
Cn1ccc(C(=O)N2CCC[C@]3(C[C@@H](OCc4ccccn4)CO3)C2)n1	0.333
O=C(C1CCOCC1)N1CC[C@H]2[C@H]1CCN2c1nncs1	-4.78
c1csc(NCc2n[nH]c3c2CCN(CC2CC2)C3)n1	-0.733
CNC(=O)NCC1CCC2(CCN(C(=O)c3cccnc3)CC2)CO1 (stereo unspecified)	-94.9
CN1CC(=O)N(c2ccccc2)CC12CCN(CCO)C2 (stereo unspecified)	3.16
CCOCc1cnc2n1CCN(Cc1nc(C)cs1)C2C (stereo unspecified)	10.2
CCn1cc2c(n1)CN(Cc1ccncc1)CC2COCC1CC1 (stereo unspecified)	6.59
O=C([C@H]1C[C@H]2CN(c3ncc(F)cn3)C[C@@H]1O2)N1CCCC1	-115
CC(C)=CCN1C[C@@H]2CC[C@H]1CN(C(=O)CCc1nnc(C)[nH]1)C2	-6.57
Cc1cnccc1CN1Cc2ccccc2OC2(CCC(CO)CC2)C1 (stereo unspecified)	-8.83
